STEP block: STEP (human) phosphatase inhibition | recombinant STEP, OMFP fluorogenic substrate, fluorescence | inhibition, % at 20 µM | 360,000 compounds, 0.25% hits | AID 588621;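 active = inhibition at 20 µM, scaled per plate between control wells, above about 37%, limit read from the data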;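 also: 0% = DMSO with enzyme and substrate and 100% = substrate only without enzyme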
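System: STEP phosphatase, cell-free reaction; Buffer or medium: Bis-Tris pH 6.0 buffer with DTT, detergent; Incubation: 20 min at room temperature, dark; Measured by: fluorescence, 480/540 nm.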
SUMO1-SIM PPI: alters human SUMO1 binding to SIM partners; 360,000 compounds, 0.33% hits; SUMO1 binding to a labelled peptide, TR-FRET, 1 h; inhibition, % at 20 µM; P63165; AID 602429; in the data active = inhibition above about 37%
Target sequence (P63165 whole entry, looked up): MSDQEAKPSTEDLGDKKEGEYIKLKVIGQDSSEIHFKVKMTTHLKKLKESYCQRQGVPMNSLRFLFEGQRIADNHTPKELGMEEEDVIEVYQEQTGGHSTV
GRK2 aptamer HTS: human GRK2 inhibition via aptamer displacement; P25098; bead flow cytometry, FAM-aptamer displacement from GRK2; inhibition of aptamer binding, % at 10 µM; 330,000 compounds, 0.59% hits; AID 488847;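 active = inhibition of aptamer binding above 40%, roughly 3 SD of noise, on plates passing a quality check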;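 also: median bead fluorescence of bound FAM aptamer so fluorescent compounds give negative values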
Target sequence (P25098 whole entry, looked up): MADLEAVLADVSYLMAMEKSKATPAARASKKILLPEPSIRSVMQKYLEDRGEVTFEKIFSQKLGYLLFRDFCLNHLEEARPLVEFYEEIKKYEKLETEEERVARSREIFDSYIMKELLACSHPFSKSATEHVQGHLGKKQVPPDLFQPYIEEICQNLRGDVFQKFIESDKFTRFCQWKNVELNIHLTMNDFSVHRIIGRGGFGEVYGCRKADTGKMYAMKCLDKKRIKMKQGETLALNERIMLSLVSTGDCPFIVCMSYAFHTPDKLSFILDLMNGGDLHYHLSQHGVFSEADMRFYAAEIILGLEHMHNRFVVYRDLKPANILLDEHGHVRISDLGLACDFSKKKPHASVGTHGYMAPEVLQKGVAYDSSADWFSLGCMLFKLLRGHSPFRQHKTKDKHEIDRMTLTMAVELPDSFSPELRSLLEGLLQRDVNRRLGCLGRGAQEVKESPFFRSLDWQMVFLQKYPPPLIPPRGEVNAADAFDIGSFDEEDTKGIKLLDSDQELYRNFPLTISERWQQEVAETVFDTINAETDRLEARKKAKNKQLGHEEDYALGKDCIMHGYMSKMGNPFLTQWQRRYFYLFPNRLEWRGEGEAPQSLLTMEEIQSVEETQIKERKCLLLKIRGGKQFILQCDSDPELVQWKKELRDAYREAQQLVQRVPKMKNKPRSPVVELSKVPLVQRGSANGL
Scp-1 inhibitor: blocks human Scp-1 phosphatase activity; Q9GZU7; Recombinant Scp1, phosphopeptide, malachite green phosphate absorbance; inhibition, % at 20 µM; 340,000 compounds, 0.88% hits; AID 493091;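 active = inhibition above about 50% at 20 µM, limit read from the data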;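 also: plate controls were DMSO wells with enzyme for no effect and wells lacking enzyme for full effect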
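System: SCP-1 catalytic domain; Reagent: Phospho 17-mer peptide substrate; Doses: one concentration, 20 µM, with 1.0% DMSO; Incubation: 45 min room-temperature reaction, 5 min colour, 30 min stabiliser; Signal: Phosphate-binding colour reagent, absorbance read at 630 nm.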
LMPTP inh: blocks human LMPTP phosphatase; recombinant LMPTP-A, OMFP fluorogenic substrate, fluorescence intensity; P24666; AID 651560; inhibition, % at 20 µM; 360,000 compounds, 0.22% hits;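 active = compounds that cut the enzyme signal by at least half of the control window in the single-dose screen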;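 also: plate controls were DMSO wells with enzyme plus substrate for no effect and substrate without enzyme for full effect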
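Test system: LMPTP-A phosphatase enzyme; input: 0.625 nM LMPTP-A final; reagent: OMFP substrate, 400 µM final; compound dosing: 20 µM single dose, 3% DMSO; incubation: 50 min dark incubation at room temperature; measured by: endpoint fluorescence intensity from OMFP dephosphorylation; measure: % inhibition relative to no-enzyme and uninhibited control wells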
DNMT1 block: DNMT1 (human) enzyme inhibition | 360,000 compounds, 0.83% hits | inhibition (reported as % activation of signal), % at 10 µM | DNMT1 molecular beacon, Hinp1I cleavage, fluorescence | P26358; in the data active = inhibition above about 50%
GRK2 CP1: human GRK2 inhibition confirmation, cherry pick 1. bead-bound GRK2, FAM-aptamer displacement, flow cytometry. aptamer displacement, % at 10 µM. shares compounds with GRK2 aptamer HTS. 2,000 compounds, 4% hits;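 active = aptamer displacement above 40%, near three times the noise of non-fluorescent compounds, on plates passing quality checks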;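 also: negative values mostly reflect intrinsic compound fluorescence rather than true enhancement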
Aptamer quench: counter-screen for GRK2 aptamer inhibitors: fluorescent aptamer quenchers. Fluorescent RNA aptamer beads, quenching, flow cytometry; stronger effect = higher value. shares compounds with GRK2 aptamer HTS. fluorescence change (kMESF span), kMESF (test concentration not listed). AID 504521. 110 tested, under 10 active;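 active = compounds whose bead fluorescence drops by more than 37 kMESF across the dose range, marking them as dye quenchers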
Aptamer quench SP: aptamer fluorescence quenching in GRK2 counter-screen; AID 504580; shares compounds with GRK2 aptamer HTS; Carboxyfluorescein RNA aptamer on beads, flow cytometry quenching; stronger effect = lower value; 2,000 tested, under 10 active; fluorescence response (% of DMSO), % at 10 µM;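 active = compounds that quench the bead-bound fluorescent RNA probe, cutting fluorescence to under half of the solvent control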;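 also: counterscreen run without GRK2 so only probe quenching by compound is measured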
GRK2 confirm 2: confirmation of human GRK2 inhibitors binding RNA aptamer site; bead-bound GRK2, FAM-aptamer displacement, flow cytometry; 360 tested, under 10 active; inhibition of aptamer binding, % at 10 µM; shares compounds with GRK2 aptamer HTS;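 active = inhibition of aptamer binding above 40%, about triple the noise seen with nonglowing compounds, on plates passing quality control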;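 also: negative values mostly come from compounds that fluoresce themselves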
FAM quench CP2: counter-screen for GRK2 binding hits: quenchers of fluorescent RNA aptamer; carboxyfluorescein RNA aptamer beads, flow cytometry quenching; stronger effect = lower value; 360 tested, under 10 active; shares compounds with GRK2 aptamer HTS; fluorescence response vs DMSO, % at 10 µM;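 active = response vs DMSO under 50%, meaning signal dropped by over half, treated as fluorescence quencher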;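 also: labelled aptamer on streptavidin beads without GRK2 as a quench counter-screen; 100% = bead fluorescence of DMSO wells and lower means quenching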
FAM quench DR: counter-screen for GRK2 aptamer binding inhibitors: aptamer fluorescence quenching. fluorescence ratio to DMSO, % at 11.1 µM. AID 588496. 35 tested, under 10 active. shares compounds with GRK2 aptamer HTS. Bead-bound FAM RNA aptamer fluorescence quenching, flow cytometry; stronger effect = lower value;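 active = compounds that dim the fluorescent label, raw bead signal shifting by over 33 units between lowest and highest dose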
Scp1 confirm: Scp-1 (human) inhibition, single-dose confirmed; shares compounds with Scp-1 inhibitor; recombinant SCP-1 catalytic domain, phosphate release, malachite green absorbance; inhibition, % at 20 µM; 2,500 compounds, 61% hits;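 also: plate controls were DMSO with enzyme for no effect and buffer wells lacking enzyme for full effect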
Scp-1 MG ctr: colorimetric interference in Scp-1 counter-screen | shares compounds with Scp-1 inhibitor | Colorimetric interference counterscreen, malachite green absorbance 630 nm | apparent inhibition (interference), % at 20 µM | 2,500 tested, under 10 active;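 also: compounds added after enzyme reaction finished so only phosphate colour detection is probed; plate controls were DMSO wells with completed Scp-1 reaction for no effect and substrate wells lacking enzyme for full effect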
Scp-1 Tm shift: binds human Scp-1, shifting its melting temperature | thermal shift relative to vanadate control, % at 40 µM | 1,500 compounds, 25% hits | shares compounds with Scp-1 inhibitor | Recombinant SCP1, Sypro Orange thermal shift Tm;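 active = substances whose mean melting-temperature shift, as a percentage of the reference inhibitor's shift, reaches about 5.3%, limit read from the data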;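 also: 0% = Tm of DMSO wells and 100% = Tm with sodium orthovanadate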
DNMT1 confirm: DNMT1 inhibition confirmation, single concentration; 2,300 compounds, 8% hits; shares compounds with DNMT1 block; inhibition, % at 10 µM; DNMT1 molecular beacon HinP1I cleavage, fluorescence;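 active = average inhibition of at least 30% in the single-concentration confirmation test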
Beacon interf: shows spectral interference in the DNMT1 beacon assay; AID 602387; shares compounds with DNMT1 block; DNMT1 molecular beacon spectral interference counterscreen, fluorescence 485/520; 2,300 compounds, 1% hits; activation (fluorescence interference), % at 10 µM;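 active = activation of at least 30% at 10 µM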;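 also: DNMT1 catalytic domain with a HinP1I cleavage step and a FAM/dabcyl DNA beacon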
STEP inh conf: STEP (human) phosphatase inhibition, single concentration confirmation; 520 compounds, 32% hits; shares compounds with STEP block; AID 623866; recombinant STEP, OMFP fluorogenic substrate, fluorescence; inhibition, % at 20 µM; call rule not given here;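 also: 0% = enzyme with substrate plus DMSO and 100% = substrate without enzyme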
Numbers without * were called inactive; / = not tested or not shown. An excerpt weighted towards active compounds, which were near 2.2% of everything screened.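 The calls were made as follows, unless noted: active = inhibition of at least 30% at 20 µM; inactive = the rest.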

SMILES | STEP block | SUMO1-SIM PPI | GRK2 aptamer HTS | Scp-1 inhibitor | LMPTP inh | DNMT1 block | GRK2 CP1 | Aptamer quench SP | Scp1 confirm | Scp-1 MG ctr | Scp-1 Tm shift | others
COc1ccccc1C(=O)NNC1CC(=O)N(c2ccc3c(c2)OCCO3)C1=O (stereo unspecified) | -3 | -1 | 0 | -4 | -1 | 0 | / | / | -22 | -16 | /
Clc1ccc2c(N/N=C/c3cccc(Br)c3)ccnc2c1 | 6 | 1 | 73* | -17 | 3 | 80* | 0 | 93 | / | / | / | DNMT1 confirm=4;Beacon interf=3
O=C(O)c1ccc(/C=N/Nc2nc3ccccc3[nH]2)cc1 | 49* | -9 | 95* | 38 | 14 | 2 | -14 | 149 | / | / | / | STEP inh conf=0
CC1=NN(c2ccc(C(=O)O)cc2)C(=O)/C1=C/c1ccc(-c2ccccc2F)o1 | 5 | 12 | 0 | / | 0 | 9 | / | / | / | / | /
C=CCNC(=O)c1ccc(Cn2c(=S)[nH]c3cc4c(cc3c2=O)OCO4)cc1 | 47* | 17 | 34 | 86* | 49 | 1 | / | / | 58* | -18 | -22 | STEP inh conf=6
O=C(NCC1CC1)c1ccc(-c2cn[nH]c2)c2ccoc12 | -1 | 2 | / | / | -9 | 6 | / | / | / | / | /
Cc1ccc2cc(CCNC(=O)C(=O)c3c(C)[nH]c4ccccc34)c(=O)[nH]c2c1 | 0 | 4 | 0 | -5 | -1 | -3 | / | / | / | / | /
COc1ccc(NC(=O)Nc2nnc(-c3ccccc3F)s2)cc1 | -6 | 2 | 0 | -5 | 20 | 46 | / | / | / | / | /
COc1cccc2cc(C(=O)Nc3cccc(C)n3)c(=O)oc12 | 56* | -12 | 0 | 102* | -3 | 74* | / | / | 60* | -6 | -3 | DNMT1 confirm=2;Beacon interf=3;STEP inh conf=-1
CNc1c(NS(=O)(=O)c2ccc(OC)c(Cl)c2)c(=O)oc2ccccc12 | -3 | 5 | 2 | -10 | -1 | -1 | / | / | / | / | /
Nc1c(N2CCOCC2)cc(Cl)c2nonc12 | 15 | 9 | 2 | 0 | -1 | 3 | / | / | / | / | /
CC[n+]1c(C)sc2c3ccsc3ccc21 | 1 | -3 | 5 | 5 | -1 | -3 | / | / | / | / | /
CCOc1ccc(/C=N/NC(=O)c2cc3c(OC)cccc3[nH]2)cc1 | 89* | 15 | 0 | 79* | 25 | 83* | / | / | 58* | -13 | 6.4* | DNMT1 confirm=4;Beacon interf=-3;STEP inh conf=41*
CCn1c(=S)sc2c(=O)n(CC(=O)Nc3ccccc3C(F)(F)F)c(C)nc21 | 87* | 8 | 59* | 68* | 67* | 28 | -12 | 97 | 26 | -17 | / | STEP inh conf=8
O=C(CCc1n[nH]c(=O)[nH]c1=O)N/N=C/c1ccco1 | 38 | 31 | 44* | 81* | 40 | 51* | 25 | 96 | 56* | -7 | -1 | DNMT1 confirm=2;Beacon interf=7
Cc1nc(C(F)(F)F)ccc1C(=O)N1CCC1(C)C(=O)Nc1ccc2c(c1)OCO2 (stereo unspecified) | -1 | 5 | / | / | 0 | 4 | / | / | / | / | /
CCN(CC)C(=O)C1=C(C)N(CCCN2CCCC2=O)C(=O)C(CC(=O)NC2CCCCC2)C1 (stereo unspecified) | 8 | 6 | / | / | 1 | 13 | / | / | / | / | /
CN(C)/C=C/C=C1C(=O)CCCC1=O | 2 | -6 | 42* | 58* | 0 | 55* | 11 | 102 | 49* | -6 | -9 | DNMT1 confirm=0;Beacon interf=1
COCCN(C(=O)c1cc2c(s1)CCC2)c1c(N)n(CC(C)C)c(=O)[nH]c1=O | 4 | 6 | 43* | 46 | 6 | 61* | 17 | 99 | / | / | / | DNMT1 confirm=7;Beacon interf=5
COc1ccccc1NC(=O)CCS(=O)(=O)c1ccc2c(c1)NC(=O)C(C)S2 (stereo unspecified) | 62* | 0 | 22 | -9 | -1 | 1 | / | / | / | / | / | GRK2 confirm 2=10;FAM quench CP2=97;STEP inh conf=1
CCN1CCN(CCCOc2ccc(-c3ccccc3)cc2)CC1 | / | / | 30 | -5 | / | / | -8 | 104 | / | / | /
CCCn1c(=O)c2sccc2n2c(CCCC(=O)NCc3ccco3)nnc12 | 17 | 8 | 70* | 69* | 2 | 77* | 13 | 100 | 54* | -9 | -5 | DNMT1 confirm=1;Beacon interf=2
CCCCn1c(SCC(=O)NC(=O)NCc2ccco2)nc2cc(S(N)(=O)=O)ccc21 | 2 | 5 | 2 | 64* | 9 | 89* | / | / | 58* | -12 | -3 | DNMT1 confirm=5;Beacon interf=1
CC1(C)CC(NC(=S)Nc2ccc(S(N)(=O)=O)cc2)CC(C)(C)N1 | 63* | -1 | 72* | 7 | 2 | 8 | -3 | 104 | / | / | / | STEP inh conf=16
CC(C)(C)c1nnc(NC(=O)CCS(=O)(=O)c2ccccc2)s1 | 4 | 9 | 6 | 8 | 0 | 6 | 1 | 97 | / | / | /
CNc1[nH]c(=O)[nH]c(=O)c1N=Nc1cc(Cl)ccc1Cl | 48* | -6 | 0 | 108* | 3 | 4 | / | / | 73* | -11 | -6 | STEP inh conf=16
COc1ccccc1CC(=O)N1CCCC(CCC(=O)NCc2ccccc2F)C1 (stereo unspecified) | 2 | 0 | 1 | 2 | -1 | 1 | / | / | / | / | /

Source: PubChem BioAssay (several laboratories)
